Data from ChEMBL document CHEMBL2069216, “Discovery of novel 2-aminopyridine-3-carboxamides as c-Met kinase inhibitors” (Bioorg Med Chem, 2012).
Blank lines part the entries; values can stand above or below the molecule they belong to. Calls of active or inactive are those of the source. The rule behind the calls is not given here.

Assays:
[1] = molecular target: T1, Hepatocyte growth factor receptor (Homo sapiens, UniProt P08581); test: Inhibition of c-Met at 1 uM incubated for 60 mins by spectrophotometry
T1 sequence (P08581 whole entry): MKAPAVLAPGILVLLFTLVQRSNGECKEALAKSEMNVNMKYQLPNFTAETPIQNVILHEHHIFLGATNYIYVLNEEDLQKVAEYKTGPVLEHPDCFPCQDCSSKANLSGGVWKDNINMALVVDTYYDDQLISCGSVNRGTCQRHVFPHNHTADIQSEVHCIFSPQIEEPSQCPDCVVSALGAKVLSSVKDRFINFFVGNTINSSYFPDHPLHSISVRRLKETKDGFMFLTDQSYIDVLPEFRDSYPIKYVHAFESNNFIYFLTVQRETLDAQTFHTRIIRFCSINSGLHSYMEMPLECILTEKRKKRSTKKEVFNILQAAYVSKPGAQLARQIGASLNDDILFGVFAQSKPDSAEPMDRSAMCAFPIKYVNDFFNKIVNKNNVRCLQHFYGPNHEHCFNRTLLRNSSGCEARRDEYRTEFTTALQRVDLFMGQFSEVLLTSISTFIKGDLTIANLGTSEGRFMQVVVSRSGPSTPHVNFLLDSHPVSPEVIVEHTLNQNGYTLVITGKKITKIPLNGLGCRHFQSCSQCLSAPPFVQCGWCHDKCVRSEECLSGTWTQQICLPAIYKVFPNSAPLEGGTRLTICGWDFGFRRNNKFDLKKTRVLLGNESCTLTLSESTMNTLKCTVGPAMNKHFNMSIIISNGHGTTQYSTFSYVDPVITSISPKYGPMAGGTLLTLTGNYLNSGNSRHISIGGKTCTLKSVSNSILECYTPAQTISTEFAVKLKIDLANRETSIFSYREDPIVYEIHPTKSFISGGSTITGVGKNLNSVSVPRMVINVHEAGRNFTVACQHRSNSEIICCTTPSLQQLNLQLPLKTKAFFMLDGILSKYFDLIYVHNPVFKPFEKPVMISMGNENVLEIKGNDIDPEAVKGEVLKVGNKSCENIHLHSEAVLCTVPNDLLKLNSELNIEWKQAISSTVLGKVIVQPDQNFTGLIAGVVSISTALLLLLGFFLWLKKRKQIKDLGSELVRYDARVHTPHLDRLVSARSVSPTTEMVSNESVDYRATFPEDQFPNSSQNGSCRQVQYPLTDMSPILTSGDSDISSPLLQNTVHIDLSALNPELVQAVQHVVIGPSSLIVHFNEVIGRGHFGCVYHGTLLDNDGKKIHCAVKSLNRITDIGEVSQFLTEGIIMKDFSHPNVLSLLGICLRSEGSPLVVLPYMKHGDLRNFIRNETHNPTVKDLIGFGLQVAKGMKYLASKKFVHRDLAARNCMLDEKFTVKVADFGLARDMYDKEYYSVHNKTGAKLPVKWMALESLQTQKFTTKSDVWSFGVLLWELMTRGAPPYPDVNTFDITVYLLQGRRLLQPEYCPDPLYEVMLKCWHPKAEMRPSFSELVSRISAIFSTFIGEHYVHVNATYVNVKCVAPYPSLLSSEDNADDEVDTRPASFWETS
Summary of the method: (§1)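 Compounds in 1% DMSO; reaction started by adding purified kinase, 60 min at 37 °C. PY99 antibody, then HRP anti-mouse IgG; o-phenylenediamine/H2O2 read at 490 nm. Inhibition % = [1-(A490/A490 control)]×100; IC50 from inhibition curves.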

[2] = Antiproliferative activity against human EBC1 cells expressing elevated levels of constitutively active c-Met after 72 hrs by SRB assay; format: functional, cell-based; details: EBC-1, 72 h
Summary of the method: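 Cells seeded in 96-well plates, exposed the next day to a range of compound concentrations and cultured 72 h. Fixed with cold 10% TCA at 4 °C for 1 h, stained with 0.4% SRB in 1% acetic acid at room temperature, washed with 1% acetic acid, dye solubilized in 10 mM Tris base. OD read at 515 nm.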

[3] = molecular target: T1, Hepatocyte growth factor receptor; test: Inhibition of c-Met incubated for 60 mins at spectrophotometry
[4] = molecular target: T1, Hepatocyte growth factor receptor; test: Inhibition of c-Met phosphorylation in human EBC1 cells incubated for 4 hrs by Western blot; format: cell-based
Summary of the method: (§2)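 EBC-1 cells grown to exponential phase and treated with compound for 4 h at 37 °C. Lysed in 1× SDS sample buffer, resolved on 10% SDS-PAGE, transferred to nitrocellulose. Probed for phospho-c-Met/c-Met, phospho-ERK1/2/ERK1/2, phospho-AKT/AKT and GAPDH, then HRP anti-rabbit or anti-mouse IgG.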

[5] = molecular target: T1, Hepatocyte growth factor receptor; test: Inhibition of c-Met-mediated ERK1/2 phosphorylation in human EBC1 cells at 0.1 to 10 uM incubated for 4 hrs by Western blot; format: cell-based; summary of the method: as §2
[6] = molecular target: T1, Hepatocyte growth factor receptor; test: Inhibition of c-Met-mediated AKT phosphorylation in human EBC1 cells at 0.1 to 10 uM incubated for 4 hrs by Western blot; format: cell-based; summary of the method: as §2
[7] = molecular target: Macrophage-stimulating protein receptor (Homo sapiens, UniProt Q04912); test: Inhibition of Ron; summary of the method: as §1
[8] = molecular target: T2, Tyrosine-protein kinase Mer (Homo sapiens, UniProt Q12866); test: Inhibition of Mer; summary of the method: as §1
T2 sequence (Q12866 whole entry): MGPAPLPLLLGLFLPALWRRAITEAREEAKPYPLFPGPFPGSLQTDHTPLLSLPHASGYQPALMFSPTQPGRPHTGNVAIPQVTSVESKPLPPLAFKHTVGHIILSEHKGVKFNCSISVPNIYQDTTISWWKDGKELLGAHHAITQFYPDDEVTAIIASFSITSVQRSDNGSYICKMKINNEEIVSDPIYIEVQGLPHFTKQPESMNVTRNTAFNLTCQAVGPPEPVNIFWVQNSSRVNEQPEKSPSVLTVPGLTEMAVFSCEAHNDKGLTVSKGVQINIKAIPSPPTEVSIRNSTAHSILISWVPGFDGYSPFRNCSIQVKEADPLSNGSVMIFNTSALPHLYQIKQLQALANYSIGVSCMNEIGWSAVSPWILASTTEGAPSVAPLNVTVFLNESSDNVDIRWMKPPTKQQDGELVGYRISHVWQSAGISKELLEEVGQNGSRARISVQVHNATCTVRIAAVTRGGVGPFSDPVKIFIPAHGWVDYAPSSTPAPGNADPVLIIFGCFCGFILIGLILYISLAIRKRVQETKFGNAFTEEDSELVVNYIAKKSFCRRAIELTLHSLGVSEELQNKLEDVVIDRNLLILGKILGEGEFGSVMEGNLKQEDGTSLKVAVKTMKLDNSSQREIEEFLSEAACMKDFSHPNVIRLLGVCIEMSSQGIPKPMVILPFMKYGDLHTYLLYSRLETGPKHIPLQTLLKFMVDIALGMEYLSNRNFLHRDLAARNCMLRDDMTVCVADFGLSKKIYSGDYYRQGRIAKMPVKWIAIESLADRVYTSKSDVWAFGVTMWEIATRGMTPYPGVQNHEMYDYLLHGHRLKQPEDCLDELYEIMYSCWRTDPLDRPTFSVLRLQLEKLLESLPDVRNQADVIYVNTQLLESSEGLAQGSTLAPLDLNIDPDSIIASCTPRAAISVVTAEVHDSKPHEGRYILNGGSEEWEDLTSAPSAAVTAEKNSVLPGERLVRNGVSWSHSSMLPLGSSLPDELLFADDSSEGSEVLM

[9] = molecular target: T3, Tyrosine-protein kinase receptor TYRO3 (Homo sapiens, UniProt Q06418); test: Inhibition of TYRO3; summary of the method: as §1
T3 sequence (Q06418 whole entry): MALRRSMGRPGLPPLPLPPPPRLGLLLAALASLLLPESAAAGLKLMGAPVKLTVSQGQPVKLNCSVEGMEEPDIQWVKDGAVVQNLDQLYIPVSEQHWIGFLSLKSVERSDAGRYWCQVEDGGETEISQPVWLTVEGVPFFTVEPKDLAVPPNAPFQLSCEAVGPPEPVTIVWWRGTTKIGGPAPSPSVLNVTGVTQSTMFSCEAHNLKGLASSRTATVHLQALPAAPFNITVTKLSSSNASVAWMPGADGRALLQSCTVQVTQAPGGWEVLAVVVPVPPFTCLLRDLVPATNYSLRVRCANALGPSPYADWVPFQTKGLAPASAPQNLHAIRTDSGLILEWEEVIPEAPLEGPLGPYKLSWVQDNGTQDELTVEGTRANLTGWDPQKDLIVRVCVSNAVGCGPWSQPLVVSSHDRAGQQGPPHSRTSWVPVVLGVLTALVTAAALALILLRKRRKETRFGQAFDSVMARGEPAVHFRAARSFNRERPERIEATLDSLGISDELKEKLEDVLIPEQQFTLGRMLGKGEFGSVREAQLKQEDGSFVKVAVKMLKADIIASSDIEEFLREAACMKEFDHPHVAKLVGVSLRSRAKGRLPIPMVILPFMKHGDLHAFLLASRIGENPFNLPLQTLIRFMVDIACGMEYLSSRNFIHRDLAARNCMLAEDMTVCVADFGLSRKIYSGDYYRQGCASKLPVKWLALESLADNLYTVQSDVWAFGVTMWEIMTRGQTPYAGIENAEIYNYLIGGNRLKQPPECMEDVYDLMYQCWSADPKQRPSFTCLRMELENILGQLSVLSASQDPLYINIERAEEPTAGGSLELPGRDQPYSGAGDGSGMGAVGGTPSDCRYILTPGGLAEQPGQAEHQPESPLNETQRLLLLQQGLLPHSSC

[10] = molecular target: T4, Tyrosine-protein kinase receptor UFO (Homo sapiens, UniProt P30530); test: Inhibition of Axl; summary of the method: as §1
T4 sequence (P30530 whole entry): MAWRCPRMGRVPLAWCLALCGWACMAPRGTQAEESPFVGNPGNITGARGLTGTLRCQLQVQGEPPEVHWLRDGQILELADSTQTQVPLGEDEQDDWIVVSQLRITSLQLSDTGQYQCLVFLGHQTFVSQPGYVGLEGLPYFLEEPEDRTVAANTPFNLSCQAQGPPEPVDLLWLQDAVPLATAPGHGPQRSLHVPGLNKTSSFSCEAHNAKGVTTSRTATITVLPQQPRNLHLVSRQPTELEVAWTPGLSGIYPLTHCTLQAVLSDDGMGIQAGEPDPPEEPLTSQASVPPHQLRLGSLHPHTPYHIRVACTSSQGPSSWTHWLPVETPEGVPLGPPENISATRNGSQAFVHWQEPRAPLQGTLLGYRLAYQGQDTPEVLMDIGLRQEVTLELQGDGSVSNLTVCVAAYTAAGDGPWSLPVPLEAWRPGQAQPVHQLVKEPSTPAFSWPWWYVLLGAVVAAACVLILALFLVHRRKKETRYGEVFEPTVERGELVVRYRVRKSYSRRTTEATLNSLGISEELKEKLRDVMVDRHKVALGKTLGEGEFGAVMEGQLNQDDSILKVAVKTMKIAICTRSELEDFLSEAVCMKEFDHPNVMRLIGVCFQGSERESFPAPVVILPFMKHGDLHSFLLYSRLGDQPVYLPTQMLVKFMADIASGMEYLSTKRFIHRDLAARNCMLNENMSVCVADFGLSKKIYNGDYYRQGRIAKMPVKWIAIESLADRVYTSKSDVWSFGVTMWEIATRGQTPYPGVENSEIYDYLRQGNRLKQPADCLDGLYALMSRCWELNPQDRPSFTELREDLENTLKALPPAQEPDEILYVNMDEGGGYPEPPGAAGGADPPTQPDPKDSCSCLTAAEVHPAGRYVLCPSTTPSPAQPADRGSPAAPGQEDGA

[11] = molecular target: Vascular endothelial growth factor receptor 2 (Homo sapiens, UniProt P35968); test: Inhibition of KDR; summary of the method: as §1
[12] = molecular target: Epidermal growth factor receptor (Homo sapiens, UniProt P00533); test: Inhibition of EGFR; summary of the method: as §1
Chain of Epidermal growth factor receptor (P00533 whole entry): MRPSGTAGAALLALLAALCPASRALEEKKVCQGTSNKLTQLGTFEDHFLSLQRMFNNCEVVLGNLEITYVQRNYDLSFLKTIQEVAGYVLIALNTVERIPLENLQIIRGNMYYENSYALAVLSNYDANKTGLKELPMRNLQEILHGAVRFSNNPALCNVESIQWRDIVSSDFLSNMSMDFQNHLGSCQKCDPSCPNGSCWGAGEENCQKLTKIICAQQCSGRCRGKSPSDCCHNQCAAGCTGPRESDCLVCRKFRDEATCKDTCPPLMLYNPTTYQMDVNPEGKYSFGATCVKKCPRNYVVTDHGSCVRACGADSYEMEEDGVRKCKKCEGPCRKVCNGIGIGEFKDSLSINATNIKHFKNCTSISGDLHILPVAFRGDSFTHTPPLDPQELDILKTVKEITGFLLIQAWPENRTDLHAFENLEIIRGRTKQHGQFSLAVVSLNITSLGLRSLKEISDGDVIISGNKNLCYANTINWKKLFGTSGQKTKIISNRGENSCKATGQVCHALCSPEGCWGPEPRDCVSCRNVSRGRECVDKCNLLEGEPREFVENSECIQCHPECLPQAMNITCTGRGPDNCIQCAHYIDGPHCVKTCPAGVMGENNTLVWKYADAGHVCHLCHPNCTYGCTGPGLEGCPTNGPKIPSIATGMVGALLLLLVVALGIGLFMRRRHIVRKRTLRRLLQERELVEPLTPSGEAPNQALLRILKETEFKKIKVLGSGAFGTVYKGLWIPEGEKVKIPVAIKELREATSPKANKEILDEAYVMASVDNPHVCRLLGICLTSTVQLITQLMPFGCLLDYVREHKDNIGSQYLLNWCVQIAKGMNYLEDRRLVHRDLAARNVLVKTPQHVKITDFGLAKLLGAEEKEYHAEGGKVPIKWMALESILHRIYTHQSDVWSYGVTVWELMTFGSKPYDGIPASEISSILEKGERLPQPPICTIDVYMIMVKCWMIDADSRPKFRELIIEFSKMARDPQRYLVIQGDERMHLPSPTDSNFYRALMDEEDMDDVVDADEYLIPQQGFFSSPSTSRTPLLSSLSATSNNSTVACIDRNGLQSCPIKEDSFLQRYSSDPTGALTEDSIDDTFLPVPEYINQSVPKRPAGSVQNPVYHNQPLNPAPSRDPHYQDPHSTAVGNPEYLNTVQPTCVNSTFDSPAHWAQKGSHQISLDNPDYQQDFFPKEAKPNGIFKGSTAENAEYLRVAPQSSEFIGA

[13] = molecular target: Fibroblast growth factor receptor 1 (Homo sapiens, UniProt P11362); test: Inhibition of FGFR1; summary of the method: as §1
[14] = molecular target: Platelet-derived growth factor receptor (Homo sapiens, UniProt P09619+P16234); test: Inhibition of PDGFR; format: protein-complex assay; summary of the method: as §1
[15] = molecular target: Vascular endothelial growth factor receptor 1 (Homo sapiens, UniProt P17948); test: Inhibition of FLT1; summary of the method: as §1
[16] = molecular target: Tyrosine-protein kinase ABL1 (Homo sapiens, UniProt P00519); test: Inhibition of ABL; summary of the method: as §1
Chain of Tyrosine-protein kinase ABL1 (P00519 whole entry): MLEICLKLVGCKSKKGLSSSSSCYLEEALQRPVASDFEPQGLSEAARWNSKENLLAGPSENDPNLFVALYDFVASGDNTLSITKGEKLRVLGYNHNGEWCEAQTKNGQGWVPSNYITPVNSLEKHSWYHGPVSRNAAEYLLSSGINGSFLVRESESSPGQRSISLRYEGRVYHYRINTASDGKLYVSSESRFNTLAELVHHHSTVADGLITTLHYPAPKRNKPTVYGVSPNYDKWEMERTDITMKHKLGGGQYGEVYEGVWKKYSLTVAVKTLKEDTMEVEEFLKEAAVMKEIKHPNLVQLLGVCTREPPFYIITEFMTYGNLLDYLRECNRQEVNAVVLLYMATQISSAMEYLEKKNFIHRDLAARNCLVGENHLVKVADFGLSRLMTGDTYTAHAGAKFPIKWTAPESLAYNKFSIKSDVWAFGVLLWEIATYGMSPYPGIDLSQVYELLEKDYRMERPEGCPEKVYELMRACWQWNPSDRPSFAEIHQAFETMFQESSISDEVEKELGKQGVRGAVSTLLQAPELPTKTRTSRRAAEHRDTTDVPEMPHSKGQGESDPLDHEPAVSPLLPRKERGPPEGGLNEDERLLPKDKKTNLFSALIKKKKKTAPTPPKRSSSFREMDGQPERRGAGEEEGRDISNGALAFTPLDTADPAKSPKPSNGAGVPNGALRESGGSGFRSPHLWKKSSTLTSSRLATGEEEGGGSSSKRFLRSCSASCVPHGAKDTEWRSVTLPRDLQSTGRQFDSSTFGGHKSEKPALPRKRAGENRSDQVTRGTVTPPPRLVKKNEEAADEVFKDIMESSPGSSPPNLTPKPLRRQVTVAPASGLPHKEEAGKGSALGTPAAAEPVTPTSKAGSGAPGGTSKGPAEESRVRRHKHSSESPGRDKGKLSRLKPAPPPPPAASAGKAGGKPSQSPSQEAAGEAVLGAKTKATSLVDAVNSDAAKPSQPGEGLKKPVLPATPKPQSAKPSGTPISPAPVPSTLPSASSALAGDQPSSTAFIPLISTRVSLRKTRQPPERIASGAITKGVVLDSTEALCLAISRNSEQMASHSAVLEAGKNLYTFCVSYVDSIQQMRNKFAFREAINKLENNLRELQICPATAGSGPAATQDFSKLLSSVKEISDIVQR

Ephrin type-A receptor 2 = Ephrin type-A receptor 2 (Homo sapiens, UniProt P29317); test: Inhibition of EPHA2; summary of the method: as §1
Chain of Ephrin type-A receptor 2 (P29317 whole entry): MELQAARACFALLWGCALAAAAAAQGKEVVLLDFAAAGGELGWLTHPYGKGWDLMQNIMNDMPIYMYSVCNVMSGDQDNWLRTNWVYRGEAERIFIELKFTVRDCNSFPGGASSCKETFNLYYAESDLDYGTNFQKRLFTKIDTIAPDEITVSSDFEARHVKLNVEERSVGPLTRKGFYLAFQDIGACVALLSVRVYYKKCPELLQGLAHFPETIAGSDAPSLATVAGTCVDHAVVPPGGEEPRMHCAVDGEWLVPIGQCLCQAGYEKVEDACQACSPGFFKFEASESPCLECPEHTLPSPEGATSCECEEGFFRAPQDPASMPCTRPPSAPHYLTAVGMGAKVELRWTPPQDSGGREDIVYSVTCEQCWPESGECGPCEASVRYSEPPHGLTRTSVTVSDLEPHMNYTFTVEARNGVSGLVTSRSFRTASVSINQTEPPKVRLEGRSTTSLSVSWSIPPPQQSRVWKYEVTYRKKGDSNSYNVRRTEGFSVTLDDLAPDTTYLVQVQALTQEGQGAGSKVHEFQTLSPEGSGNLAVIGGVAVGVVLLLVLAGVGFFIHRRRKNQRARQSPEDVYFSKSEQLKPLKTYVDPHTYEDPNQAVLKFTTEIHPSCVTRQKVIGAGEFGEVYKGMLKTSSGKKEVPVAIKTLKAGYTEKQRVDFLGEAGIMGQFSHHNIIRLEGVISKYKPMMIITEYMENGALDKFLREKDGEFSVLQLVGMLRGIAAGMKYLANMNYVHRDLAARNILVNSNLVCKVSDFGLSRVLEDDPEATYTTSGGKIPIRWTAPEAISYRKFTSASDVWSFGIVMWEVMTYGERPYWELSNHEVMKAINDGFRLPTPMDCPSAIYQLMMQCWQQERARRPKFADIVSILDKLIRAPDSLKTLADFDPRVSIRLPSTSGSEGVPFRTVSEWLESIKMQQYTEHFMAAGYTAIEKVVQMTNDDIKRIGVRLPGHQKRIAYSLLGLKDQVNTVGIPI

[17] = molecular target: Receptor tyrosine-protein kinase erbB-2 (Homo sapiens, UniProt P04626); test: Inhibition of ERBB2; summary of the method: as §1
[18] = molecular target: Receptor tyrosine-protein kinase erbB-4 (Homo sapiens, UniProt Q15303); test: Inhibition of ERBB4; summary of the method: as §1
[19] = molecular target: T1, Hepatocyte growth factor receptor; test: Inhibition of c-Met at 10 uM incubated for 60 mins by spectrophotometry; summary of the method: as §1

inhibition [1]: 13.1%
Structure (SMILES): CN(Cc1c(F)ccc(Cl)c1Cl)C(=O)c1cc(-c2cnn(C)c2)cnc1N

Structure (SMILES): C[C@@H](Oc1cc(-c2cnn(C3CCNCC3)c2)cnc1N)c1c(Cl)ccc(F)c1Cl [CRIZOTINIB]
IC50 [2]: 0.053 µM

Structure (SMILES): Cn1cc(-c2cnc(N)c(C(=O)NCc3c(F)ccc(F)c3Cl)c2)cn1
IC50 [2]: 6.9 µM

Structure (SMILES): CC(NC(=O)c1cc(-c2cnn(C3CCNCC3)c2)cnc1N)c1c(Cl)ccc(F)c1Cl (stereo not given)
IC50 [2]: 1.46 µM

Structure (SMILES): Cn1cc(-c2cnc(N)c(C(=O)NCc3cc(F)ccc3F)c2)cn1
IC50 [2]: 15 µM

Structure (SMILES): Cn1cc(-c2cnc(N)c(C(=O)NCc3c(F)ccc(Cl)c3Cl)c2)cn1
IC50 [2]: 12.7 µM

IC50 [3]: 0.022 µM
inhibition [4]: Dose-dependent effect
inhibition [5]: Active
inhibition [6]: Active
IC50 [7]: 8.26 µM
IC50 [8]: > 10 µM
IC50 [9]: > 10 µM
IC50 [10]: > 10 µM
IC50 [11]: > 10 µM
IC50 [12]: > 10 µM
IC50 [13]: 3.48 µM
IC50 [14]: > 10 µM
IC50 [15]: 8.16 µM
IC50 [16]: 4.99 µM
IC50 (Ephrin type-A receptor 2): 6.18 µM
IC50 [17]: > 10 µM
IC50 [18]: > 10 µM
Structure (SMILES): C[C@H](NC(=O)c1cc(-c2cnn(C3CCOCC3)c2)cnc1N)c1c(Cl)ccc(F)c1Cl
IC50 [2]: 1.22 µM

inhibition [1]: 18.1%
Structure (SMILES): CN(Cc1c(F)ccc(F)c1Cl)C(=O)c1cc(-c2cnn(C)c2)cnc1N

Structure (SMILES): Cn1cc(-c2cnc(N)c(C(=O)NCc3ccc(F)c(F)c3)c2)cn1
IC50 [2]: 14.6 µM

Structure (SMILES): CC(NC(=O)c1cc(-c2ccc3c(c2)CC(=O)N3)cnc1N)c1c(Cl)ccc(F)c1Cl (stereo not given)
IC50 [2]: 17.8 µM

inhibition [19]: 34.1%
Structure (SMILES): CC(c1c(Cl)ccc(F)c1Cl)n1cnc2ncc(-c3cnn(C4CCNCC4)c3)cc2c1=O (stereo not given)

Structure (SMILES): CC(NC(=O)c1cc(-c2ccc(OCC(=O)N3CCOCC3)cc2)cnc1N)c1c(Cl)ccc(F)c1Cl (stereo not given)
IC50 [2]: 6.05 µM

inhibition [19]: 28.9%
Structure (SMILES): CC(c1c(Cl)ccc(F)c1Cl)n1cnc2ncc(-c3cnn(C4CCN(C(=O)OC(C)(C)C)CC4)c3)cc2c1=O (stereo not given)

inhibition [1]: 10.9%
Structure (SMILES): CN(Cc1c(F)ccc(Cl)c1F)C(=O)c1cc(-c2cnn(C)c2)cnc1N

IC50 [3]: 0.099 µM
Structure (SMILES): CC(NC(=O)c1cc(-c2cnn(C3CCOCC3)c2)cnc1N)c1c(Cl)ccc(F)c1Cl (racemic)
IC50 [2]: 3.49 µM

inhibition [1]: 27.6%
Structure (SMILES): C[C@@H](NC(=O)c1cc(-c2cnn(C3CCOCC3)c2)cnc1N)c1c(Cl)ccc(F)c1Cl

Structure (SMILES): CC(NC(=O)c1cc(-c2cnn(C)c2)cnc1N)c1c(Cl)ccc(F)c1Cl (stereo not given)
IC50 [2]: > 50 µM
